# pIC50: −log10 of the molar value.
# Legend:
# [1] = molecular target: T1, Catechol O-methyltransferase (Homo sapiens, UniProt P21964); assay: Inhibition of recombinant human C-terminal His6-tagged MB-COMT expressed in Bacmid using SAM/dopamine as substrate preincubated for 2 hrs followed by substrate addition measured after 25 mins by SAC TAMRA tracer-based fluorescence polarization assay
# T1 sequence (P21964 whole entry): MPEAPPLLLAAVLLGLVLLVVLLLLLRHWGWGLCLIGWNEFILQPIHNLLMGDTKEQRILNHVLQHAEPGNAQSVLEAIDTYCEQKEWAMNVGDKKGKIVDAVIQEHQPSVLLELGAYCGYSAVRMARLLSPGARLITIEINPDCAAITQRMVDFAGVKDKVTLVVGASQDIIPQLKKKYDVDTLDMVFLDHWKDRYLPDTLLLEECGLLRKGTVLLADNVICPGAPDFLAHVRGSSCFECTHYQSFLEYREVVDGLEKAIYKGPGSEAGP
# [2] = molecular target: T1, Catechol O-methyltransferase; assay: Inhibition of recombinant human C-terminal His6-tagged soluble COMT transfected in Escherichia coli BL21-Gold (DE3) using SAM/dopamine as substrate preincubated for 2 hrs followed by substrate addition measured after 25 mins by SAC TAMRA tracer-based fluorescence polarization assay
# [3] = molecular target: T2, Catechol O-methyltransferase (Rattus norvegicus, UniProt P22734); assay: Inhibition of recombinant rat C-terminal His10-tagged MB-COMT transfected in Escherichia coli BL21-CodonPlus(DE3)-RIPL using SAM/dopamine as substrate preincubated for 2 hrs followed by substrate addition measured after 25 mins by SAC TAMRA tracer-based fluorescence polarization assay
# T2 sequence (P22734 whole entry): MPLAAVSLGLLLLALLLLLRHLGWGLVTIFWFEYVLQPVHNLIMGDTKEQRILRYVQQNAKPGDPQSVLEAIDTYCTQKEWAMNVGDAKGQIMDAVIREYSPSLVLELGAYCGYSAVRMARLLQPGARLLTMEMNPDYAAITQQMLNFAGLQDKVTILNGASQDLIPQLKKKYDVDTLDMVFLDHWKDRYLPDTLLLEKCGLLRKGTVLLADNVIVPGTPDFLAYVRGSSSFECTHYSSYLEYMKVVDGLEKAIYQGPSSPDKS
# [4] = Drug uptake in rat cerebrospinal fluid at 100 mg/kg, ip after 1 hr; assay type: ADME, organism-based; details: read-out: Drug uptake
# Outline: (§1)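 Rats dosed intraperitoneally at 30 or 100 mg/kg. Plasma and cerebrospinal fluid were sampled one hour after dosing, and drug concentrations were measured in each.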
# [5] = tested on: Cerebrospinal fluid; assay: Drug uptake in rat cerebrospinal fluid at 30 mg/kg, ip after 1 hr; assay type: ADME, organism-based; details: in vivo, BLD = below limit of detection; outline: as §1
# [6] = Volume of distribution in rat at 0.5 mg/kg, iv; assay type: ADME, organism-based; details: in vivo
# Outline: (§2)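 Rat PK after a single intravenous dose of 0.5 mg/kg given in DMSO. Plasma clearance, volume of distribution and half-life were derived from the plasma data.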
# [7] = Intrinsic clearance in human hepatocytes; assay type: ADME, cell-based, Hepatocyte; details: read-out: CLH
# [8] = Plasma concentration in rat at 30 mg/kg, ip after 1 hr; assay type: ADME, organism-based; outline: as §1
# [9] = Half life in rat at 0.5 mg/kg, iv; assay type: ADME, organism-based; details: in vivo; outline: as §2
# [10] = Plasma concentration in rat at 100 mg/kg, ip after 1 hr; assay type: ADME, organism-based; outline: as §1
# [11] = tested on: Rattus norvegicus; assay: In vivo inhibition of MB-COMT in ip dosed rat assessed as increase in dihydroxyphenylacetic acid level in cerebrospinal fluid after 1 hr; assay type: functional, organism-based
# Outline: (§3)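 Rats were dosed intraperitoneally, and cerebrospinal fluid was collected one hour later. HVA and DOPAC levels were measured and compared with vehicle by ANOVA, with significance set at p<0.05.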
# [12] = Plasma clearance in rat at 0.5 mg/kg, iv; assay type: ADME, organism-based; outline: as §2
# [13] = tested on: Rattus norvegicus; assay: In vivo inhibition of MB-COMT in ip dosed rat assessed as decrease in homovanillic acid level in cerebrospinal fluid after 1 hr; assay type: functional, organism-based; outline: as §3
# [14] = Intrinsic clearance in rat hepatocytes; assay type: ADME, cell-based, Hepatocyte; details: read-out: CLH
Compound,pIC50 [1],pIC50 [2],other results
O=c1ccn(-c2cc(-c3cccnc3)ccn2)cc1O,6.24,–,–
O=c1ccn(-c2cc(-c3ccncc3)ccn2)cc1O,6.17,–,–
O=c1ccn(-c2nccc3ccccc23)cc1O,6.02,5.90,–
Cc1cn2nc(-n3ccc(=O)c(O)c3)ccc2n1,< 5.30,5.78,–
O=c1ccn(-c2ccnc(-c3ccccc3)c2)cc1O,6.34,5.63,–
O=c1ccn(-c2cc(-c3ccccn3)ccn2)cc1O,6.08,–,–
O=c1ccn(-c2ccnc(-c3ccccc3)n2)cc1O,6.15,5.69,–
O=c1ccn(-c2ncccc2-c2ccccc2)cc1O,< 5.30,< 5.30,–
O=c1ccn(-c2cccc(-c3ccccc3)c2)cc1O,–,–,CLint scaled [7]: 19.2 L/h/kg; clearance [12]: 3.48 L/h/kg; CLint scaled [14]: 35 L/h/kg
O=c1ccn(-c2nc(-c3ccccn3)cs2)cc1O,< 5.30,< 5.30,–
O=c1ccn(-c2cccc(-c3ccccc3)n2)cc1O,6.89,5.59,–

# More lines, in order of rising pIC50 [1], values ahead:
pIC50 [1],pIC50 [2],Compound,other results
7.00,–,CC(C)(C)c1nc(-c2ccnc(-n3ccc(=O)c(O)c3)c2)cs1,pIC50 [3]: 7.82
7.08,–,O=c1ccn(-c2cc(-c3cccc(C(F)(F)F)n3)ccn2)cc1O,pIC50 [3]: 7.96
7.26,6.02,O=c1ccn(-c2nccc(-c3ccccc3)c2F)cc1O,–
7.31,–,O=c1ccn(-c2cc(-c3cnn(Cc4ccccc4)c3)ccn2)cc1O,pIC50 [3]: 7.55
7.40,5.52,O=c1ccn(-c2cc(-c3ccccc3)ccn2)cc1O,concentration at 1 h [4]: 0.41 µM; Drug uptake [5]: BLD; Vd [6]: 1.9 L/kg; CLint scaled [7]: 4.44 L/h/kg; concentration at 1 h [8]: 0.07 µM; half-life [9]: 24 min; concentration at 1 h [10]: 3.6 µM; inhibition [11]: Dose-dependent effect; pIC50 [3]: 7.82; clearance [12]: 5.64 L/h/kg; inhibition [13]: Dose-dependent effect; CLint scaled [14]: 26.9 L/h/kg
7.46,–,O=c1ccn(-c2cc(-c3ccc(Cl)c(Cl)c3)ccn2)cc1O,CLint scaled [7]: 17.5 L/h/kg; pIC50 [3]: 7.57; clearance [12]: 12 L/h/kg
